Test results reported in ChEMBL document CHEMBL3244046, “Cardenolide analogues. 7. Synthesis and biological activity of some new steroidal guanylhydrazones” (J Med Chem, 1978).
Active and inactive are the calls of the source.

Tests used:
Left cardiac atrium [1] = assay: Negative inotropic activity in guinea pig left atrium assessed as isometric force of contraction at 10^-8 to 10^-4 M relative to control; format: functional, tissue-based; conditions: Cavia porcellus
In short: (§1)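 Guinea pig left auricle in Krebs-Henseleit, 32 °C, gassed O2/5% CO2, resting tension about 1 g. Paced with 10-ms rectangular pulses at 100/min, voltage 20% above threshold. Cumulative dose-response curves up to 10⁻⁴ M. Isometric contraction changes computed against control atria.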

Cavia porcellus [2] = species: Cavia porcellus; assay: Inhibition of Na(+)/K(+) ATPase-mediated phosphohydrolase activity in guinea pig myocardium at 5 X 10^-5 M after 30 mins relative to control; format: tissue-based
In short: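 Crude membranes from guinea pig myocardium (5-10 units activity; unit = µmol Pi liberated/mg protein/h) incubated 37 °C, 30 min. Substrate consumption under 15% without drug. Dose-response curves over 10⁻⁸–10⁻⁴ M, duplicate determinations; values read from curves.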

Cavia porcellus [3] = species: Cavia porcellus; assay: Inhibition of ouabain-insensitive Mg(2+)-ATPase-mediated phosphohydrolase activity in guinea pig myocardium at 5 X 10^-5 M after 30 mins relative to control; format: tissue-based
In short: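 Guinea pig myocardial crude membranes (5-10 units; µmol Pi/mg protein/h), assayed without Na+ and K+ (ouabain-insensitive activity), with and without drug, 37 °C for 30 min. Substrate use under 15% in drug-free controls. Drug tested 10⁻⁸–10⁻⁴ M in duplicate; values taken from dose-response curves.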

Left cardiac atrium [4] = assay: Inotropic activity in guinea pig left atrium assessed as change in isometric force of contraction at 5 X 10^-5 M relative to control; format: functional, Cavia porcellus; in short: as §1
Cavia porcellus [5] = species: Cavia porcellus; assay: Inhibition of Na(+)/K(+) ATPase-mediated phosphohydrolase activity in guinea pig myocardium at 1 X 10^-5 M after 30 mins relative to control; format: tissue-based
In short: (§2)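 Crude guinea pig myocardial membrane preparation (5-10 units each enzyme; µmol Pi/mg protein/h), incubated 37 °C for 30 min. Substrate consumption stayed below 15%. Dose-response curves spanned 10⁻⁸–10⁻⁴ M in duplicate, and values were read from the curves.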

Left cardiac atrium [6] = assay: Inotropic activity in guinea pig left atrium assessed as change in isometric force of contraction at 1 X 10^-5 M relative to control; format: functional, Cavia porcellus
In short: (§3)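 Guinea pig left auricle in Krebs-Henseleit at 32 °C, gassed with O₂/5% CO₂ under about 1 g resting tension. Pacing used 10-ms rectangular pulses at 100/min and 20% above threshold voltage. Change in isometric contraction was referenced to control atria. Cumulative dose-response curves ran up to 10⁻⁴ M.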

Left cardiac atrium [7] = assay: Toxicity in guinea pig left atrium assessed as tissue arrest at 5 X 10^-5 M relative to control; format: tissue-based, Cavia porcellus; conditions: 50 µM
In short: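 Electrically paced guinea pig left auricle (Krebs-Henseleit, 32 °C, O₂/5% CO₂, about 1 g resting tension, 10-ms pulses at 100/min, 20% above threshold) given cumulative drug doses up to 10⁻⁴ M. Toxicity was scored as tissue arrest, which follows the inflection of the dose-response curve.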

Cavia porcellus [8] = species: Cavia porcellus; assay: Inhibition of ouabain-insensitive Mg(2+)-ATPase-mediated phosphohydrolase activity in guinea pig myocardium at 1 X 10^-5 M after 30 mins relative to control; format: tissue-based
In short: (§4)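 Guinea pig myocardial crude membranes were incubated 30 min at 37 °C without Na⁺ and K⁺. Ouabain-insensitive Mg²⁺-ATPase activity was measured as inorganic phosphate released (µmol/mg protein/h), with and without drug. Substrate use stayed under 15%. Dose-response curves covered 10⁻⁸–10⁻⁴ M, run in duplicate, and values were taken from the curves.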

Cavia porcellus [9] = species: Cavia porcellus; assay: Inhibition of Na(+)/K(+) ATPase-mediated phosphohydrolase activity in guinea pig myocardium at 2 X 10^-6 M after 30 mins relative to control; format: tissue-based; in short: as §2
Cavia porcellus [10] = species: Cavia porcellus; assay: Inhibition of ouabain-insensitive Mg(2+)-ATPase-mediated phosphohydrolase activity in guinea pig myocardium at 2 X 10^-6 M after 30 mins relative to control; format: tissue-based; in short: as §4
Left cardiac atrium [11] = assay: Inotropic activity in guinea pig left atrium assessed as change in isometric force of contraction at 2 X 10^-6 M relative to control; format: functional, Cavia porcellus; in short: as §3

Structure (SMILES) | inhibition (Cavia porcellus [2]) [%] | inhibition (Cavia porcellus [3]) [%] | Imax (Cavia porcellus [3]) [%] | Activity (Left cardiac atrium [1]) | Activity (Left cardiac atrium [4]) [%] | other results
C[C@]12CC[C@H]3[C@@H](CCC4=C[C@@H](O)CC[C@@]43C)[C@@H]1CC[C@@H]2/C=N\NC(=N)N | 54 | – | 30 | Active | -18 | –
C[C@]12CC[C@H](O)C[C@H]1CC[C@@H]1[C@@H]2CC[C@]2(C)[C@@H](/C=N\NC(=N)N)CC[C@]12O | 53 | 0 | – | – | – | inhibition (Cavia porcellus [5]): 20%; Activity (Left cardiac atrium [6]): 120%; Activity (Left cardiac atrium [7]): Toxic; inhibition (Cavia porcellus [8]): 0%
C[C@]12CC[C@H](O)C[C@H]1CC[C@@H]1[C@@H]2CC[C@]2(C)[C@@H](C3=CC(=O)OC3)CC[C@]12O [DIGITOXIGENIN] | – | – | – | – | – | inhibition (Cavia porcellus [9]): 60%; inhibition (Cavia porcellus [10]): 0%; Activity (Left cardiac atrium [11]): 130%

The next lines start with results.

inhibition (Cavia porcellus [2]) [%] | inhibition (Cavia porcellus [3]) [%] | Imax (Cavia porcellus [3]) [%] | Structure (SMILES) | Activity (Left cardiac atrium [1]) | Activity (Left cardiac atrium [4]) [%] | other results
55 | 55 | – | C[C@]12CC[C@H](O)C[C@H]1CC[C@@H]1[C@@H]2CC[C@]2(C)[C@@H](/C=N\NC(=N)N)CC[C@@H]12 | Active | -45 | –
40 | – | 43 | C[C@]12CC[C@H](O)C[C@@H]1CC[C@@H]1[C@@H]2CC[C@]2(C)[C@@H](/C=N\NC(=N)N)CC[C@@H]12 | Active | -50 | –
37 | 45 | – | C[C@]12CC[C@@H](O)C[C@H]1CC[C@@H]1[C@@H]2CC[C@]2(C)[C@@H](/C=N\NC(=N)N)CC[C@@H]12 | Active | -10 | –
